We go through 18 molecules from ChEMBL document CHEMBL1149468, “Pyridobenzodiazepines: a novel class of orally active, vasopressin V2 receptor selective agonists” (Bioorg Med Chem Lett, 2006).

Activity calls are given as the source filed them. No cut-off for these calls is given here. Bridge positions count the residues as written; N and C are the ends. Square brackets hold non-standard residues; d marks the D form. Peptide text beside a SMILES is read from it. Orn = NCCC[C@H](N)C(=O)O; Mpa = O=C(O)CCS Some results are limits rather than exact numbers.

For orientation: inhibition means the change of the read-out against control, counted positive when it falls. As a reminder, the IC50 is the point on the concentration scale where inhibition reaches its midpoint. One may read the ED50 as the dose at which the effect has come halfway, by size or by number of responders. The term EC50 denotes the concentration needed to bring the measured effect to its halfway point.

In assay [1] the target is T1, Vasopressin V1a receptor (Homo sapiens, UniProt P37288). Nature of the assay: Displacement of [3H]AVP from human V1a receptor expressed in CHO cells at 0.1 uM. Type of assay: cell-based. Background: Loss of bound radioactivity is the signal in a displacement assay; it reports binding, not function.
Target sequence in this assay (P37288 whole entry, looked up): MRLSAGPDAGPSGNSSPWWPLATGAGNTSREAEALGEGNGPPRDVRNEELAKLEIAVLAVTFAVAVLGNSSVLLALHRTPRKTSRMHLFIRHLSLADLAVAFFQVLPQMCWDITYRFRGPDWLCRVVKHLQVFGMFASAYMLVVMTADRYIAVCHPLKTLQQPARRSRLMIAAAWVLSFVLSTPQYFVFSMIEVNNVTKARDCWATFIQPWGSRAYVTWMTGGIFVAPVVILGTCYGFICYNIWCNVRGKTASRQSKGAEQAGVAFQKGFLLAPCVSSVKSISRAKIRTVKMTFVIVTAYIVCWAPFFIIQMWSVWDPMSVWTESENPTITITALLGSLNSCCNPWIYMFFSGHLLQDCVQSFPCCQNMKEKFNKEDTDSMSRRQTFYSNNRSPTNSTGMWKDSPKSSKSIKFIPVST
Assay [2] deals with Rattus norvegicus. Nature of the assay: Antidiuretic effect measured as decrease in urine volume over control in water-loaded Sprague-Dawley rat at 10 mg/kg, po. Type of assay: functional. On the set-up: Activity: scale not given: the % may be the effect or the level left. Particulars: for Activity: dose 10 mg/kg; for ED50: Rattus norvegicus, Sprague-Dawley, Urine. Summed up:
(§1)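 Conscious water-loaded rats dosed orally; 30 min later stomachs gavaged with deionized water, 30 mL/kg. Urine collected over 4 h for volume; osmolality by cryoscopic osmometer; Na+, K+, Cl- by ion-selective electrodes. Expressed as percent change versus control at the stated dose (screening dose 10 mg/kg po).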

Assay [3] addresses T2, Vasopressin V2 receptor (Homo sapiens, UniProt P30518). The assay is described as follows: Displacement of [3H]AVP from human V2 receptor transfected in LV2 cells. The class given is cell-based. Summed up:
(§2)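 Inhibition of [3H]AVP binding to membranes from CHO cells expressing human V1a receptors or from LV2 cells transfected with human V2 receptors; IC50 values are means of two to five (or three) experiments.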

The subject of assay [4] is Rattus norvegicus. The assay is described as follows: Antidiuretic effect measured as increase in osmolality over control in water-loaded Sprague-Dawley rat at 10 mg/kg, po. The class given is functional, Urine. Summed up:
as §1

For assay [5], the target named is T2, Vasopressin V2 receptor. The assay is described as follows: Displacement of [3H]AVP from human V2 receptor transfected in LV2 cells at 300 nM. Type of assay: cell-based. Summed up: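 Inhibition of [3H]AVP binding to membranes of LV2 cells transfected with human V2 receptors, reported as percent inhibition at 300 nM.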
For assay [6], the target named is T1, Vasopressin V1a receptor. The assay is described as follows: Displacement of [3H]AVP from human V1a receptor expressed in CHO cells. Type of assay: cell-based. Summed up:
as §2
Target sequence in this assay (P37288 whole entry): as the sequence (P37288 whole entry, looked up) above

The target in assay [7] is Vasopressin V1a receptor (Rattus norvegicus, UniProt P30560). Nature of the assay: Antagonism of AVP-induced response at V1a receptor in isolated rat tail arteries. Type of assay: functional, tissue-based.
Assay [8] deals with T2, Vasopressin V2 receptor. Nature of the assay: Binding to human V2 receptor expressed in LV2 cells by cAMP production. The class given is functional, cell-based. In general terms: Changes in cAMP serve as a functional read-out for many G protein-coupled receptors.
The target in assay [9] is T3, Oxytocin receptor (Rattus norvegicus) (UniProt P70536).
T3 sequence (whole entry): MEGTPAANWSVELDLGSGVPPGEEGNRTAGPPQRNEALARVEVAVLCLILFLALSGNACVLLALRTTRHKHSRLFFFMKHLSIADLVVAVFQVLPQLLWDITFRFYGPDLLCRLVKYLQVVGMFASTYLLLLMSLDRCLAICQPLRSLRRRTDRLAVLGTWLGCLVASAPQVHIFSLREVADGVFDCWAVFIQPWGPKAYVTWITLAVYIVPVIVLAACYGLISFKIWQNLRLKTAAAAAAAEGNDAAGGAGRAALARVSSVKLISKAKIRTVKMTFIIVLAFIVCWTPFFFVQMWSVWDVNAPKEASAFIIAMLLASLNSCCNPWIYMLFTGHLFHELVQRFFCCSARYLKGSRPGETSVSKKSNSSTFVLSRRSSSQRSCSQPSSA
Nature of the assay: Agonist activity at OT receptor indicated by production of contractions in rat uterine strips. Type of assay: functional.

In assay [10] the target is Vasopressin V1a receptor (Rattus norvegicus) (UniProt P30560). The assay is described as follows: Agonist activity at V1a receptor indicated by production of contractions in rat tail arteries. Type of assay: functional, tissue-based.
In another assay the target is T4, Oxytocin receptor (Rattus norvegicus, UniProt P70536).
T4 sequence (P70536 whole entry): T3 sequence (whole entry)
The assay is described as follows: Antagonism of OT-induced response at OT receptor in rat uterine strips. The class given is functional.

In assay [11] the target is T1, Vasopressin V1a receptor. The assay is described as follows: Displacement of [3H]AVP from human V1a receptor expressed in CHO cell membrane at 10 uM. The class given is cell membranes.
Target sequence in this assay (P37288 whole entry, looked up): as the sequence (P37288 whole entry, looked up) above
Assay [12] has as its target T1, Vasopressin V1a receptor. The assay is described as follows: Displacement of [3H]AVP from human V1a receptor expressed in CHO cells at 1 uM. Type of assay: cell-based.
Target sequence in this assay (P37288 whole entry, looked up): as the sequence (P37288 whole entry, looked up) above

T2 sequence (P30518 whole entry): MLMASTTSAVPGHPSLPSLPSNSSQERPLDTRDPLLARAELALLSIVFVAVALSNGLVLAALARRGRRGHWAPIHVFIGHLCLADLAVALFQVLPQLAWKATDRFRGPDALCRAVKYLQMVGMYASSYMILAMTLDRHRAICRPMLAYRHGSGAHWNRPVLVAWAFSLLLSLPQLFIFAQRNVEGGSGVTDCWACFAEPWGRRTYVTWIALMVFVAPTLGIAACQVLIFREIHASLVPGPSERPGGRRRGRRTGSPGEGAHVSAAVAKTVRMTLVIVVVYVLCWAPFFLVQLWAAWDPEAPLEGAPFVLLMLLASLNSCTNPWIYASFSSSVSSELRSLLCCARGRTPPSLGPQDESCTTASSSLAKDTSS
Vasopressin V1a receptor (Rattus norvegicus, UniProt P30560), sequence (P30560 whole entry): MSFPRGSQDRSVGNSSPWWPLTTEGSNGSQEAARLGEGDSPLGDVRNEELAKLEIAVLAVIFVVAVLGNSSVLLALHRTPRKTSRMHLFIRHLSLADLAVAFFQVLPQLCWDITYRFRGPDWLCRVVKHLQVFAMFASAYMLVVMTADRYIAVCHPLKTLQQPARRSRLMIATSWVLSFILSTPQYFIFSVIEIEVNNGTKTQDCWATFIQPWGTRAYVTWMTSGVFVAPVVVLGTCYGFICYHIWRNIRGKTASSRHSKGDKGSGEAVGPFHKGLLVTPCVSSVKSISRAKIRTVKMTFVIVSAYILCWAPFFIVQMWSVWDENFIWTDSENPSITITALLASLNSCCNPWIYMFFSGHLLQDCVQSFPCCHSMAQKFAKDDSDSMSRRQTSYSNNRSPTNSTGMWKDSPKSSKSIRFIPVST
Vasopressin V1a receptor (Rattus norvegicus), sequence (P30560 whole entry, looked up): as the sequence (P30560 whole entry) above

On to `Cc1ccnn1-c1ccc(C(=O)N2Cc3cccnc3Nc3ccccc32)c(C(F)(F)F)c1`, for which, on Vasopressin V1a receptor [1], the inhibition amounted to 11%. In addition, the Activity was found to be 25% with Rattus norvegicus [2] and 4% in the assay with Rattus norvegicus [4]. In addition, the IC50 at Vasopressin V2 receptor [3] worked out at 413 nM.

In the case of `Cc1ccn(-c2cc(F)ccc2C(=O)N2Cc3cccnc3Nc3ccccc32)n1`, on Vasopressin V2 receptor [5], the inhibition stood at 5%. The Activity in the assay on Rattus norvegicus [2] came to 63%; in the assay on Rattus norvegicus [4], 177%.

As to `Cc1ccn(-c2ccc(C(=O)N3Cc4cccnc4Nc4ccccc43)c(C(F)(F)F)c2)n1`, the IC50 at Vasopressin V1a receptor [6] was 5950 nM; against Vasopressin V1a receptor [7], > 30000 nM; on Vasopressin V2 receptor [3], 493 nM; on Oxytocin receptor it was 1260 nM. The 50% effect level in the assay with Rattus norvegicus [2] (ED50) was put at a dose of 0.1 mg/kg. The Activity in the assay with Rattus norvegicus [2] is recorded as 87%; with Rattus norvegicus [4] it was 239%. Moreover, the midpoint of the response at Vasopressin V2 receptor [8], the EC50, lay at 1.67 nM. The result in assay [9] and in assay [10] was inactive.

With `Cc1ccn(-c2ccc(C(=O)N3Cc4cccnc4N(C)c4ccccc43)c(C(F)(F)F)c2)n1`, the figures for the inhibition on Vasopressin V2 receptor [5] and on Vasopressin V1a receptor [11] were 10% and 32%, respectively. The values for the Activity in the assay with Rattus norvegicus [2] and with Rattus norvegicus [4] were 72% and 198%, respectively.

`Cc1ccn(-c2ccc(C(=O)N3Cc4cccnc4Nc4ccccc43)c(F)c2)n1`: the Activity in the assay with Rattus norvegicus [2] turned out to be 59%; in the assay with Rattus norvegicus [4], 272%. The IC50 on Vasopressin V2 receptor [3] came out at 933 nM.

As to `Cn1ccc(-c2ccc(C(=O)N3Cc4cccnc4Nc4ccccc43)c(Cl)c2)n1`, the IC50 at Vasopressin V1a receptor [6] was determined as 1780 nM; on Vasopressin V2 receptor [3], 183 nM. Further, the values for the Activity with Rattus norvegicus [2] and in the assay with Rattus norvegicus [4] were 76% and 134%, respectively.

Take `Cc1ccn(-c2ccc(C(=O)N3Cc4cccnc4Nc4ccccc43)c(Cl)c2)n1`: the Activity came out at 80% with Rattus norvegicus [2] and 172% with Rattus norvegicus [4]. The inhibition on Vasopressin V1a receptor [12] was determined as 38%. Also, the concentration for half-maximal inhibition (IC50) at Vasopressin V2 receptor [3] came out at 91.5 nM.

Take `O=C(c1ccc(-n2ccc(C(F)(F)F)n2)cc1Cl)N1Cc2cccnc2Nc2ccccc21`: on Vasopressin V2 receptor [5], the inhibition worked out at 13%. Also, the Activity in the assay on Rattus norvegicus [2] is on record as 72%; in the assay on Rattus norvegicus [4] it was 162%.

Regarding `Cc1ccn(-c2ccc(C(=O)N3Cc4cccnc4Nc4ccccc43)c(Br)c2)n1`, the Activity in the assay with Rattus norvegicus [2] worked out at 85%; in the assay with Rattus norvegicus [4] it was 247%. Besides, on Vasopressin V1a receptor [12], the inhibition worked out at 30%. The IC50 at Vasopressin V2 receptor [3] is 296 nM.

As for `Cc1n[nH]c(-c2ccc(C(=O)N3Cc4cccnc4Nc4ccccc43)c(Cl)c2)n1`, the Activity in the assay on Rattus norvegicus [2] was 86%; in the assay on Rattus norvegicus [4], 516%.

Regarding `Cc1ccn(-c2ccc(C(=O)N3Cc4cccn4Cc4ccccc43)c(Cl)c2)n1`, the IC50 came out at 778 nM on Vasopressin V1a receptor [6] and 80 nM on Vasopressin V2 receptor [3]. In the assay on Rattus norvegicus [2], this molecule gave a median effective dose (ED50) of 0.14 mg/kg. The Activity in the assay on Rattus norvegicus [2] was determined as 74%; with Rattus norvegicus [4] it was 286%. This molecule gave an EC50 at Vasopressin V2 receptor [8] of 0.74 nM.

For the molecule `O=C(c1ccc(-n2ccc(-c3ccncc3)n2)cc1Br)N1Cc2cccnc2Nc2ccccc21`, the inhibition at Vasopressin V2 receptor [5] was 26%. For the same molecule, the Activity with Rattus norvegicus [2] is 24%; in the assay with Rattus norvegicus [4] it was 11%.

In the case of `O=C(c1ccc(-n2ccc(C(F)(F)F)n2)cc1C(F)(F)F)N1Cc2cccnc2Nc2ccccc21`, on Vasopressin V2 receptor [5], the inhibition was -7%. Further, the Activity in the assay with Rattus norvegicus [2] came out at 69%; in the assay on Rattus norvegicus [4] it was 183%.

With `CC(C)(C)c1ccn(-c2ccc(C(=O)N3Cc4cccnc4Nc4ccccc43)c(C(F)(F)F)c2)n1`, the inhibition at Vasopressin V2 receptor [5] came out at 26%. Further, the Activity in the assay on Rattus norvegicus [2] is recorded as 6%; in the assay with Rattus norvegicus [4] it was -7%.

As for `CN1c2ccccc2N(C(=O)c2ccc(-c3ccn(C)n3)cc2Cl)Cc2cccnc21`, the Activity with Rattus norvegicus [2] was 10%; in the assay on Rattus norvegicus [4], -11%.

With `Cc1ccn(-c2ccc(C(=O)N3Cc4cccnc4N(C)c4ccccc43)c(Cl)c2)n1`, the Activity with Rattus norvegicus [2] turned out to be 71%; in the assay on Rattus norvegicus [4], 275%. Also, on Vasopressin V1a receptor [12], the inhibition amounted to 20%. On Vasopressin V2 receptor [3], this molecule had an IC50 of 475 nM.

`CCOc1ccc(C[C@H]2NC(=O)CCSSC[C@@H](C(=O)N3CCC[C@H]3C(=O)N[C@@H](CCCN)C(=O)NCC(N)=O)NC(=O)[C@H](CC(N)=O)NC(=O)[C@H]([C@@H](C)O)NC(=O)[C@H]([C@@H](C)CC)NC2=O)cc1` [ATOSIBAN] ([Mpa][dY](Et)ITNCP[Orn]G-NH2; disulfide 1-6) registered an IC50 against Oxytocin receptor of 12 nM.

As for `Cc1ccnn1-c1ccc(C(=O)N2Cc3cccnc3Nc3ccccc32)c(Cl)c1`, the Activity was 61% with Rattus norvegicus [2] and 189% in the assay with Rattus norvegicus [4]. Further, on Vasopressin V2 receptor [3], the IC50 stood at 390 nM.
